Published values collected from several papers.
Lines come from different studies, so protocols differ.
Target: Cyclin-dependent kinase 18 (CDK18, Homo sapiens, UniProt Q07002)

SMILES	assay	conditions	remaining binding [%]
COc1cnc(Nc2cccc(S(N)(=O)=O)c2)nc1N1CCN(c2ccccc2)CC1	binding, competition with immobilised ligand	1 µM	98
CN(C)c1nccc(-c2cnn3ncccc23)n1	binding	1 µM	89
NS(=O)(=O)c1cc(NC(=O)C2(c3ccccc3Cl)CC2)ccc1Oc1cccc(Cl)c1	cell-free assay, competition with immobilised ligand	1 µM	69
CN(CCCC(F)(F)F)c1nccc(-c2cnn3ncccc23)n1	binding	1 µM	52
CCOC(=O)c1cc2cc(-c3cc(C(=O)NCc4ccc(C(=O)O)cc4)nn3C)ccc2[nH]1	cell-free assay, competition with immobilised ligand	0.1 µM	100
CNC(=O)[C@@H]1CC[C@@H](n2c(-c3ccc4cnccc4c3)nc3ccc(C(=O)NCc4cccc(C(N)=O)c4)cc32)C1	binding, competition with immobilised ligand	1 µM	100
Nc1ncc2c(n1)-c1c([nH]c3ccc(C#CC4CC4)cc13)CCCC2	binding, competition with immobilised ligand	1 µM	100
CN(C)c1ncnc(-c2ccc3nc(Nc4cc(CN5CCN(C(=O)CC(F)(F)F)CC5)ccn4)[nH]c3c2)c1Cl	cell-free assay, competition with immobilised ligand	1 µM	100
O=C(NCC1CCOCC1)c1n[nH]cc1NC(=O)c1c(F)cccc1F	binding, competition with immobilised ligand	1 µM	86
O=C(c1ccc(Nc2ncc(Cl)c(-c3cc4ccccc4s3)n2)cc1)N1CCC(N2CCCC2)CC1	binding, competition with immobilised ligand	1 µM	64
CNC(=O)Nc1ccc2c(c1)[C@@]1(CC2)OC(=O)N(CC(=O)N(Cc2ccc(F)cc2)[C@@H](C)C(F)(F)F)C1=O	cell-free assay, competition with immobilised ligand	1 µM	100
COc1ccnn2ncc(-c3ccnc(N(C)C)n3)c12	binding	1 µM	100
O=C(c1ccc(Nc2ncc(Cl)c(-c3ccc(Cl)s3)n2)cc1)N1CCC(N2CCCC2)CC1	binding, competition with immobilised ligand	1 µM	43
CN1CCN(c2ccc(Nc3nccc(-c4ccccc4)n3)cc2C(F)(F)F)CC1	binding	10 µM	23
C[C@H](c1cccc(C#N)c1)n1cc(Cl)cc(C(N)=O)c1=N	cell-free assay, competition with immobilised ligand	1 µM	100
N[C@H]1CCN(c2nccc(-c3cnn4ncccc34)n2)C1	binding	1 µM	100
CC1=C(C#N)[C@@H](c2ccc3[nH]nc(C)c3c2)C(C#N)=C(c2ccc(Cl)cc2)N1	cell-free assay, competition with immobilised ligand	1 µM	100
O=C(c1ccc(Nc2nccc(-c3cc4ccccc4s3)n2)cc1)N1CCC(N2CCCC2)CC1	binding, competition with immobilised ligand	1 µM	100
c1cncc(-c2cccc(Nc3nccc(NC4CCCCC4)n3)c2)c1	binding, competition with immobilised ligand	10 µM	100
C[C@@H]1CCN(c2nccc(-c3cnn4ncccc34)n2)C1	binding	1 µM	100
C[C@@H](c1ccc(-n2cnc3c(N)ncnc32)cc1)N1CCc2nn(C)c(Cc3ccccc3)c2C1=O	binding, competition with immobilised ligand	0.1 µM	100
NS(=O)(=O)c1cc(NC(=O)Cc2ccccc2)ccc1Oc1cccc(Cl)c1	cell-free assay, competition with immobilised ligand	1 µM	100
F[C@@H]1CCN(c2nccc(-c3cnn4ncccc34)n2)C1	binding	1 µM	86
